# Experimental data gathered from unrelated publications.
# Compare with care: the assays were run in different laboratories.
# Organism: Enterobacter cloacae
# Read-out: microbial growth
Compound,test,system,MIC
CC(C)CNc1nc(Cl)c2c(c1O)C(=O)C1=C(O)[C@]3(O)C(=O)C(C(N)=O)=C(O)[C@@H](N(C)C)[C@@H]3C[C@@H]1C2.Cl.Cl.Cl,broth dilution,ATCC13047,> 32 µg/mL
CN(C)[C@@H]1C(O)=C(C(N)=O)C(=O)[C@@]2(O)C(O)=C3C(=O)c4c(cc5ccc(CN6CC(F)(F)C6)cc5c4O)C[C@H]3C[C@@H]12,broth dilution,ATCC13047,32 µg/mL
Cc1nc(Cl)c2c(c1O)C(=O)C1=C(O)[C@]3(O)C(=O)C(C(N)=O)=C(O)[C@@H](N(C)C)[C@@H]3C[C@@H]1C2.Cl,broth dilution,ATCC13047,32 µg/mL
CNC(=O)c1cc(Oc2ccc(NC(=O)Nc3ccc(Cl)c(C(F)(F)F)c3)cc2)ccn1,,DSM30054,> 100 µM
CN(C)CCOc1c2c(c(O)c3cc(CN4CCC4)ccc13)C(=O)C1=C(O)[C@]3(O)C(=O)C(C(N)=O)=C(O)[C@@H](N(C)C)[C@@H]3C[C@@H]1C2,broth dilution,ATCC13047,> 32 µg/mL
Cc1c(CN(C)C(=O)/C=C/c2cnc3c(c2)CC(CCN)C(=O)N3)oc2ccccc12.Cl (centres unmarked),broth dilution,BAA2341,16 µg/mL
C/C(=C\c1ccc(C#N)cc1)C(=O)Nc1ccc(C(=O)N[C@@H](CC(N)=O)C(=O)Nc2ccc(C(=O)Nc3ccc(C(=O)Nc4ccc(C(=O)O)cc4)c(O)c3OC(C)C)cc2)cc1,,DSM30054,> 64 µg/mL
CN(C)[C@@H]1C(O)=C(C(N)=O)C(=O)[C@@]2(O)C(O)=C3C(=O)c4c(O)cnc(Cl)c4C[C@H]3C[C@@H]12.Cl,broth dilution,ATCC13047,8 µg/mL
C[C@@H](O)[C@H]1C(=O)N2C(C(=O)O)=C(S[C@@H]3CN[C@H](C(=O)N(C)C)C3)[C@H](C)[C@H]12,,,1.3 µM
CO[C@@H](C(N)=O)[C@H](NC(=O)c1ccc(NC(=O)c2ccc(C#N)cc2)cc1)C(=O)Nc1ccc(C(=O)Nc2ccc(C(=O)Nc3ccc(C(=O)O)cc3)c(O)c2OC(C)C)cc1,,DSM30054,> 64 µg/mL
O=C(Nc1ccc2c(c1)OC(F)(F)O2)Nc1ccc(Cl)c(C(F)(F)F)c1,,DSM30054,> 100 µM
